Active and inactive are the calls of the source. The calls are words filed in the database; no cut-off is given here.
Key:
[1] = Inhibition of tubulin polymerization at 20 uM
Procedure, shortened: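 Tubulin at 2.5 mg/mL with 0.5 mM GTP in 80 mM K-PIPES pH 6.8, 1 mM MgCl2, 1 mM EGTA; compound at 20 µM final from DMSO; 37 °C. Light scattering read at 320 and 340 nm every 30 s for 75 min, with paclitaxel and colchicine (20 µM) controls.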

A2780 = test: Induction of mitotic arrest in human A2780 cells expressing MDR1 after 16 hrs; assay type: functional, cell-based; conditions: A2780, 16 h
Mus musculus = species on record: Mus musculus; test: Toxicity in naive mouse assessed as neutopenia after 6 days; assay type: organism-based; conditions: in vivo, 144 h
Procedure, shortened: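 Naive mice dosed under protocols varying dose, vehicle and frequency, with survival as the end point; peripheral blood counts, including neutrophils, followed after dosing.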

Kinesin-1 heavy chain = target: T1, Kinesin-1 heavy chain (Homo sapiens, UniProt P33176); test: Inhibition of cloned human uKHC
T1 sequence (P33176 whole entry): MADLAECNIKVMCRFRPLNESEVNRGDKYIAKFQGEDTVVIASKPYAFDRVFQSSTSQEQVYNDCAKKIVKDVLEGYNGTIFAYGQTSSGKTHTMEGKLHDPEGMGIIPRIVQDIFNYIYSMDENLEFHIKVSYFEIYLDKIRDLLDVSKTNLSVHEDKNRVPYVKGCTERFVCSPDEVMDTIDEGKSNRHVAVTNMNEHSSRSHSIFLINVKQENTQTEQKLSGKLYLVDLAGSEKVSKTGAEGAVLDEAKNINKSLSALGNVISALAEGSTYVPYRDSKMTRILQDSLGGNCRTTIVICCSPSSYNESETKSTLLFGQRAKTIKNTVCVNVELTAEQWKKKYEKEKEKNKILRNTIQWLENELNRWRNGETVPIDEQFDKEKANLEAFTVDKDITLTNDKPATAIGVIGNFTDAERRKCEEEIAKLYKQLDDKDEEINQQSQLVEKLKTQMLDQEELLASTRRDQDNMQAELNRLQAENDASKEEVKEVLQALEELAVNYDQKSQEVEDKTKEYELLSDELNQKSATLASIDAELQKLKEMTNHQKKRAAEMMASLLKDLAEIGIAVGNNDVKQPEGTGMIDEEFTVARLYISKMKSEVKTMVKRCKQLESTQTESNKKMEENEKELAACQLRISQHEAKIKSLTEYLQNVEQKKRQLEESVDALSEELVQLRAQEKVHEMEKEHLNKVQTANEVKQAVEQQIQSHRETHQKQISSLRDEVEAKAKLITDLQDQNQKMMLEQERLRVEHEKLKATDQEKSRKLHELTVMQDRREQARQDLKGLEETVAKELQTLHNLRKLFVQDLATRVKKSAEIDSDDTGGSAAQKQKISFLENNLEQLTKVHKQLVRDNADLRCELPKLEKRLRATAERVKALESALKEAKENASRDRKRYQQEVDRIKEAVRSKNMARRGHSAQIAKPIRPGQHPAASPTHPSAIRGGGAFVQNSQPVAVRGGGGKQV

[2] = target: T2, Kinesin heavy chain isoform 5A (Homo sapiens, UniProt Q12840); test: Inhibition of cloned human nKHC
T2 sequence (Q12840 whole entry): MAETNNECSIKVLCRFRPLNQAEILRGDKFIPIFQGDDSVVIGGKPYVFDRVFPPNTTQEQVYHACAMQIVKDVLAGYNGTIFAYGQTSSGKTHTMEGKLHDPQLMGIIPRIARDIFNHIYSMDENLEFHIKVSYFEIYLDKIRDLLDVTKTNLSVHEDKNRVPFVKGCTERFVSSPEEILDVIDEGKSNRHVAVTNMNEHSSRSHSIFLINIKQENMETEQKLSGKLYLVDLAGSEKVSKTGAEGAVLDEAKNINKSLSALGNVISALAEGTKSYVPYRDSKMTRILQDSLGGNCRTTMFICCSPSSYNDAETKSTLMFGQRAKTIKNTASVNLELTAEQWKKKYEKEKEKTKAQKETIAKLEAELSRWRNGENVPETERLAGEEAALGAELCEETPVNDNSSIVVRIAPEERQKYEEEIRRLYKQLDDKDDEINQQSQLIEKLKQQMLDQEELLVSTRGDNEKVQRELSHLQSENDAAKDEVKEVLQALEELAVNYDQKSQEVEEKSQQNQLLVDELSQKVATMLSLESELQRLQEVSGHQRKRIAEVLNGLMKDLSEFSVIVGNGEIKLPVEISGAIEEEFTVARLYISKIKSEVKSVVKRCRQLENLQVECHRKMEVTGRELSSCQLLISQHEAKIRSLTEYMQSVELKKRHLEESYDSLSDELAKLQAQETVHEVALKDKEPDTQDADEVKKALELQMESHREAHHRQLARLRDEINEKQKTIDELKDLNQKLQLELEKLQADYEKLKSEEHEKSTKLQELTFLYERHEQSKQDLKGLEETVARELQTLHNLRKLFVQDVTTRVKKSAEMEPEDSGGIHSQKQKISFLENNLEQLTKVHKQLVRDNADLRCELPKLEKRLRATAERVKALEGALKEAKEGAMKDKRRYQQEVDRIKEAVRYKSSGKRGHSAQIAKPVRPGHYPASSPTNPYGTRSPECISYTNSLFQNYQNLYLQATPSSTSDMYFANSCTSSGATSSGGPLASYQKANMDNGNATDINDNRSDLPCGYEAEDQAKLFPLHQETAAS

PTX10 = test: Inhibition of tumor growth in paclitaxel-resistant human PTX10 cells carries tubulin mutation xenografted clr:NU/NU-nuBR mouse assessed as change in tumor volume at 100 mg/kg, sc administered q4d x 3 dosing schedule relative to control

CN1CC[C@H](N(C)C(=O)N2CC(c3cc(F)ccc3F)=C[C@@]2(CO)c2ccccc2)[C@H](F)C1
Activity [1]: inactive | EC50 (A2780): 0.0053 µM | Activity (Mus musculus): Toxic | IC50 (Kinesin-1 heavy chain): > 50 µM | IC50 [2]: > 50 µM | Activity (PTX10): Active
